Structures are written as SMILES. Activity calls are given as the source filed them. No cut-off for these calls is given here.

Assay [1] relates to MCF7. In words: Cell cycle arrest in BrdU pulse-labelled human MCF7 cells assessed as accumulation at subG1 phase at 500 to 5000 nM after 24 hrs by propidium iodide staining based flow cytometry. It counts as functional. (In general: Flow cytometry measures light scatter and fluorescence of single cells or particles in a stream.)
Assay [2] can be described thus: Cytotoxicity against human G361 cells assessed as reduction in cell viability after 72 hrs by calcein AM staining based fluorescence assay. It counts as functional. The following applies: G-361, 72 h. Put shortly:
(§1)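 Cells were grown in DMEM with 10% FBS, penicillin and streptomycin at 37 °C in 5% CO2. Three doses were tested in triplicate for 72 h.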

Assay [3] relates to MCF7. In words: Cytotoxicity against human MCF7 cells assessed as reduction in cell viability after 72 hrs by calcein AM staining based fluorescence assay. It counts as functional. Put shortly: as §1
Assay [4] relates to MCF7. In words: Cell cycle arrest in BrdU pulse-labelled human MCF7 cells assessed as decrease in cells at S phase at 500 to 5000 nM after 24 hrs by propidium iodide staining based flow cytometry. The class given is functional.
The next assay relates to HCT-116. In words: (§2) Cytotoxicity against human HCT116 cells assessed as reduction in cell viability after 72 hrs by calcein AM staining based fluorescence assay. The class given is functional. Put shortly:
(§3)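 Cells were grown in DMEM with 10% FBS, penicillin and streptomycin at 37 °C in 5% CO2. Three doses were tested in triplicate for 72 h. Live cells were read by Calcein AM fluorescence at 485/538 nm.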

The nature of assay [5]: as §2. The class given is functional. The following applies: HCT-116, 72 h. Put shortly: as §3
The target in assay [6] is Cyclin-dependent kinase 2/cyclin E1 (Homo sapiens, UniProt P24941). In words: Inhibition of CDK2/Cyclin E (unknown origin) expressed in sf9 cells using histone H1 as substrate in presence of [gamma33P]-ATP. The class given is cell-based.
Assay [7] concerns MCF7. In words: Cell cycle arrest in BrdU pulse-labelled human MCF7 cells assessed as accumulation at late G2/M phase at 500 to 5000 nM after 24 hrs by propidium iodide staining based flow cytometry. It counts as functional.
The test system of assay [8] is MCF7. In words: Cell cycle arrest in BrdU pulse-labelled human MCF7 cells assessed as accumulation at late S phase at 500 to 5000 nM after 24 hrs by propidium iodide staining based flow cytometry. The class given is functional.
Assay [9] deals with MCF7. In words: Cell cycle arrest in BrdU pulse-labelled human MCF7 cells assessed as accumulation at subG1 phase at 2500 to 20000 nM after 24 hrs by propidium iodide staining based flow cytometry. It counts as functional.
For another assay, the system named is K562. In words: Cytotoxicity against human K562 cells assessed as reduction in cell viability after 72 hrs by calcein AM staining based fluorescence assay. To be noted: K562, 72 h. It counts as functional. Put shortly: as §1
For assay [10], the system named is MCF7. In words: Cell cycle arrest in BrdU pulse-labelled human MCF7 cells assessed as decrease in cell at S phase at 2500 to 20000 nM after 24 hrs by propidium iodide staining based flow cytometry. It counts as functional.
For assay [11], the system named is MCF7. In words: Cell cycle arrest in BrdU pulse-labelled human MCF7 cells assessed as accumulation at late G2/M phase at 2500 to 20000 nM after 24 hrs by propidium iodide staining based flow cytometry. It counts as functional.
Assay [12] concerns MCF7. In words: Cell cycle arrest in BrdU pulse-labelled human MCF7 cells assessed as accumulation at late S phase at 2500 to 20000 nM after 24 hrs by propidium iodide staining based flow cytometry. The class given is functional.

For orientation: IC50 means the midpoint of a concentration-inhibition curve. On to `CC(C)c1n[nH]c2c(NCc3ccc(-c4ccccn4)cc3)ncnc12`, for which the outcome with MCF7 [1], in the assay with MCF7 [4], in the assay on MCF7 [7] and in the assay on MCF7 [8] was Active. The values for the half-inhibitory concentration (IC50) in [2], in [5] and in assay [6] were 875 nM, 1240 nM and 197 nM, respectively. Moreover, the Activity result with MCF7 [3] and in the assay with HCT-116 was “Dose-dependent effect” each time.
In the case of `COc1ccc(CNc2nc(NCc3ccc(-c4ccccn4)cc3)c3[nH]nc(C(C)C)c3n2)cc1`, the half-inhibitory concentration (IC50) in [2] is 7490 nM; with MCF7 [3] (MCF7, 72 h) it was 5300 nM; in the assay on K562 it was 3950 nM; in assay [5] it was 17400 nM; in [6], 1480 nM. The Activity result in the assay on MCF7 [3] and in the assay with HCT-116 was “Dose-dependent effect” throughout. The outcome in the assay with MCF7 [9], in the assay with MCF7 [10], in the assay on MCF7 [11] and in the assay on MCF7 [12] was Active.

The values above are taken from ChEMBL document CHEMBL3774312, “5-Substituted 3-isopropyl-7-[4-(2-pyridyl)benzyl]amino-1(2)H-pyrazolo[4,3-d]pyrimidines with anti-proliferative activity as potent and selective inhibitors of cyclin-dependent kinases” (Eur J Med Chem, 2016).
